From ChEMBL document CHEMBL2021813, “Semisynthetic neoclerodanes as kappa opioid receptor probes” (Bioorg Med Chem, 2012)

Tests used:
[1] = molecular target: T1, Mu-type opioid receptor (Homo sapiens, UniProt P35372); assay: Displacement of [3H]DAMGO from human recombinant mu opioid receptor expressed in CHO cells after 2 hrs by liquid scintillation counting; assay type: cell-based
In short: (§1)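 Membranes from CHO cells stably transfected with human DOP, MOP or KOP receptor, in 50 mM Tris-HCl pH 7.4 with a protease inhibitor cocktail. The ~2 nM [3H]radioligand was displaced by 10 drug concentrations, in triplicate, for 2 hr at 25 °C, then filtered over GF/B. Nonspecific binding was set by 20 μM levallorphan (DADLE, DAMGO) or 1 μM (−)-U69,593 (U69,593). Ki (±SD) came from full curves, n=3.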

[2] = molecular target: T2, Kappa-type opioid receptor (Homo sapiens, UniProt P41145); assay: Displacement of [3H]U69593 from human recombinant kappa opioid receptor expressed in CHO cells after 2 hrs by liquid scintillation counting; assay type: cell-based; in short: as §1
[3] = molecular target: T3, Delta-type opioid receptor (Homo sapiens, UniProt P41143); assay: Displacement of [3H]DADLE from human recombinant delta opioid receptor expressed in CHO cells at 10 uM after 2 hrs by liquid scintillation counting; assay type: cell-based
In short: (§2)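 Radioligand (~2 nM) competition on human opioid receptor CHO membranes in Tris-HCl pH 7.4, 2 hr at 25 °C, with GF/B filtration and scintillation counting. Results are percent of control produced by a single test drug concentration, 1 μM or 10 μM as the line states. Nonspecific binding was set by 20 μM levallorphan (DADLE, DAMGO) or 1 μM (−)-U69,593 (U69,593).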

[4] = molecular target: T3, Delta-type opioid receptor; assay: Displacement of [3H]DADLE from human recombinant delta opioid receptor expressed in CHO cells after 2 hrs by liquid scintillation counting; assay type: cell-based; in short: as §1
[5] = molecular target: T3, Delta-type opioid receptor; assay: Displacement of [3H]DADLE from human recombinant delta opioid receptor expressed in CHO cells at 1 uM after 2 hrs by liquid scintillation counting; assay type: cell-based; in short: as §2
[6] = molecular target: T1, Mu-type opioid receptor; assay: Displacement of [3H]DAMGO from human recombinant mu opioid receptor expressed in CHO cells at 1 uM after 2 hrs by liquid scintillation counting; assay type: cell-based; in short: as §2
[7] = test system: Rhesus monkey; assay: In vivo binding affinity to kappa opioid receptor in iv dosed rhesus monkey assessed as rightward shift in serum prolactin level administered every 20 mins measured every 15 mins by immunoradiometric analysis; assay type: functional; conditions: Macaca mulatta
In short: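 Chair-trained male rhesus monkeys received i.v. cumulative doses rising in 0.5 log steps every 20 min. Blood was sampled 15 min after each dose, after two baseline samples at −10 and −5 min. Serum prolactin was expressed as change from each subject's pre-injection baseline, as mean ±SEM. ED50 came from linear regression of mean dose-effect points spanning the ED50.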

[8] = molecular target: T1, Mu-type opioid receptor; assay: Displacement of [3H]DAMGO from human recombinant mu opioid receptor expressed in CHO cells at 10 uM after 2 hrs by liquid scintillation counting; assay type: cell-based; in short: as §2
[9] = molecular target: T2, Kappa-type opioid receptor; assay: Agonist activity at human recombinant kappa opioid receptor expressed in CHO cells assessed as [35S]GTP-gamma-S binding after 3 hrs by liquid scintillation counting relative to (-)U50488; assay type: functional, cell-based
In short: (§3)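 hKOP-CHO membranes (50 μg protein) were incubated with 50 pM [35S]GTP-γ-S and 40 μM GDP. Final buffer was 50 mM Tris-HCl pH 7.4, 100 mM NaCl, 10 mM MgCl2, 1 mM EDTA, 1 mM DTT and 0.1% BSA. Incubation ran 3 hr at 25 °C. Nonspecific binding was set with 40 μM GTP-γ-S. Bound label was separated by vacuum filtration through GF/B and counted.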

[10] = molecular target: T2, Kappa-type opioid receptor; assay: Agonist activity at human recombinant kappa opioid receptor expressed in CHO cells assessed as [35S]GTP-gamma-S binding after 3 hrs by liquid scintillation counting; assay type: functional, cell-based; in short: as §3
[11] = molecular target: T2, Kappa-type opioid receptor; assay: Displacement of [3H]U69593 from human recombinant kappa opioid receptor expressed in CHO cells at 10 uM after 2 hrs by liquid scintillation counting; assay type: cell-based; in short: as §2
[12] = molecular target: T2, Kappa-type opioid receptor; assay: Agonist activity at human recombinant kappa opioid receptor expressed in CHO cells assessed as calcium mobilization after 1 hrs by fluorescence analysis; assay type: functional, cell-based
In short: (§4)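 CHO cells stably expressing KOP receptor with Gαq16 were plated at 30,000 cells/well and grown overnight at 37 °C. They were loaded with Calcium 5 dye in HBSS with 20 mM HEPES, 0.25% BSA, 1% DMSO and probenecid for 1 h at 37 °C. Compounds were added at 10X after a ~17 sec baseline, and fluorescence (ex 485/em 525 nm) was read every 1.52 sec for 60 sec. EC50 and Emax are given ±SD.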

[13] = molecular target: T2, Kappa-type opioid receptor; assay: Agonist activity at human recombinant kappa opioid receptor expressed in CHO cells assessed as calcium mobilization after 1 hrs by fluorescence analysis relative to U69593; assay type: functional, cell-based; in short: as §4
[14] = Chemical solubility of the compound in 50 mM Tris-HCl at pH 7.4; assay type: physicochemical; conditions: buffer
[15] = molecular target: T2, Kappa-type opioid receptor; assay: Partial agonist activity at human recombinant kappa opioid receptor expressed in CHO cells assessed as [35S]GTP-gamma-S binding after 3 hrs by liquid scintillation counting; assay type: functional, cell-based; in short: as §3
[16] = molecular target: T2, Kappa-type opioid receptor; assay: Partial agonist activity at human recombinant kappa opioid receptor expressed in CHO cells assessed as [35S]GTP-gamma-S binding after 3 hrs by liquid scintillation counting relative to (-)U50488; assay type: functional, cell-based; in short: as §3
[17] = Chemical solubility of the compound in THF; assay type: physicochemical

T3 sequence (P41143 whole entry): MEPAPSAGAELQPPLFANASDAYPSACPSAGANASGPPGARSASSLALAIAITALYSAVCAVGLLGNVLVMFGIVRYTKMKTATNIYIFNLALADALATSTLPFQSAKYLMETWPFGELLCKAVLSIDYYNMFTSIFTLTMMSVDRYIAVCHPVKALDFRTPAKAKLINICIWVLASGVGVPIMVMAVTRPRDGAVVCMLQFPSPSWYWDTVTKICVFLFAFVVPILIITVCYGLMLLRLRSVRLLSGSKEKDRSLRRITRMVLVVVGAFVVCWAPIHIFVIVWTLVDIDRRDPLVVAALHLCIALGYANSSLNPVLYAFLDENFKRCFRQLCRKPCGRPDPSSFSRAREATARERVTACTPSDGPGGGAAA
T1 sequence (P35372 whole entry): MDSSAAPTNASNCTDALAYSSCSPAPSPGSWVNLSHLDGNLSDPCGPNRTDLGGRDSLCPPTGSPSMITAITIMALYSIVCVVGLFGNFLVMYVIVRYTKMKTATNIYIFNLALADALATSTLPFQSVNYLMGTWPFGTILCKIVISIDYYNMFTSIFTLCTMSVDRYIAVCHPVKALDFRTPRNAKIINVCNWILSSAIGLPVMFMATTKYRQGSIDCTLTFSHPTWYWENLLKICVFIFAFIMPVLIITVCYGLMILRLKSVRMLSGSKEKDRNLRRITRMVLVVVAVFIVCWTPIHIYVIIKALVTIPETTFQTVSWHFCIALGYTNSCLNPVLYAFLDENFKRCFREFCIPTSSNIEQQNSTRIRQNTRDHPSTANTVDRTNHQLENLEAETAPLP
T2 sequence (P41145 whole entry): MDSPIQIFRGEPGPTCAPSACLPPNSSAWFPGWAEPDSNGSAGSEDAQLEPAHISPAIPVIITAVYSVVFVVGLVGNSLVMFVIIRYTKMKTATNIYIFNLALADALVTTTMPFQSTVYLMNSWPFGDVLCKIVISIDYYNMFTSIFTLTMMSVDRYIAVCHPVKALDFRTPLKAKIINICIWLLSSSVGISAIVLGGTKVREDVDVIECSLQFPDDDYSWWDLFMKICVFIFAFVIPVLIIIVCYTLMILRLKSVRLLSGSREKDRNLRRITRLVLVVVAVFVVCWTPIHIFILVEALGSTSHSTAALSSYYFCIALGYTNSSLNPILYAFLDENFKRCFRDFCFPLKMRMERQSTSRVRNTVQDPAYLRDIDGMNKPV

Structure (SMILES)	Ki [1]	Ki [2]	Activity [3]	Ki [4]	Activity [5]	Activity [8]	other results
COC(=O)[C@@H]1C[C@H](OC(C)=O)C(=O)[C@H]2[C@@]1(C)CC[C@H]1C(=O)O[C@H](C(=O)c3ccccc3O)C[C@]21C	3.6 µM	500 nM	94%	> 10 µM	–	–	–
COC(=O)[C@@H]1C[C@H](OC(C)=O)C(=O)[C@H]2[C@@]1(C)CC[C@H]1C(=O)O[C@H](C(=O)c3csc4ccccc34)C[C@]21C	> 1 µM	> 10000 nM	–	> 1 µM	56%	–	Activity [6]: 60%
COC(=O)[C@@H]1C[C@H](OC(C)=O)C(=O)[C@H]2[C@@]1(C)CC[C@H]1C(=O)O[C@@H](c3ccoc3)C[C@]21C [12-EPI-SALVINORIN A]	–	–	74%	–	–	72%	ED50 [7]: 0.038 mg/kg
COC(=O)[C@@H]1C[C@H](OC(C)=O)C(=O)[C@H]2[C@@]1(C)CC[C@H]1C(=O)O[C@H](C(=O)c3cccc(OC(F)(F)F)c3)C[C@]21C	4.8 µM	> 10000 nM	–	> 1 µM	37%	–	–
COC(=O)[C@@H]1C[C@H](OC(C)=O)C(=O)[C@H]2[C@@]1(C)CC[C@H]1C(=O)O[C@H](C(=O)c3cccs3)C[C@]21C	> 10 µM	36 nM	99%	> 10 µM	–	65%	Emax [9]: 95%; EC50 [10]: 1630 nM
COC(=O)[C@@H]1C[C@H](OC(C)=O)C(=O)[C@H]2[C@@]1(C)CC[C@H]1C(=O)O[C@H](C(=O)c3ccco3)C[C@]21C	9.8 µM	80 nM	91%	> 10 µM	–	–	Emax [9]: 92%; EC50 [10]: 2130 nM
COC(=O)[C@@H]1C[C@H](OC(C)=O)C(=O)[C@H]2[C@@]1(C)CC[C@H]1C(=O)O[C@H](C(=O)c3ccoc3)C[C@]21C	> 10 µM	150 nM	95%	> 10 µM	–	66%	–
COC(=O)[C@@H]1C[C@H](OC(C)=O)C(=O)[C@H]2[C@@]1(C)CC[C@H]1C(=O)O[C@H](C(=O)c3cc4ccccc4o3)C[C@]21C	> 10 µM	> 10000 nM	91%	> 10 µM	–	100%	Activity [11]: 92%
COC(=O)[C@@H]1C[C@H](OC(C)=O)C(=O)[C@H]2[C@@]1(C)CC[C@H]1C(=O)O[C@H](c3ccco3)C[C@]21C	> 1 µM	–	–	> 10 µM	99%	–	EC50 [12]: 12.2 nM; Emax [9]: 104%; Activity [6]: 81%; EC50 [10]: 140 nM; Emax [13]: 97%
COC(=O)[C@@H]1C[C@H](OC(C)=O)C(=O)[C@H]2[C@@]1(C)CC[C@H]1C(=O)O[C@H](C(=O)c3cccc(C#N)c3)C[C@]21C	> 1 µM	220 nM	–	> 10 µM	68%	–	Activity [6]: 61%
COC(=O)[C@@H]1C[C@H](OC(C)=O)C(=O)[C@H]2[C@@]1(C)CC[C@H]1C(=O)O[C@H](C(=O)c3cccc(C(F)(F)F)c3)C[C@]21C	3.4 µM	2260 nM	–	> 1 µM	46%	–	–
COC(=O)[C@@H]1C[C@H](OC(C)=O)C(=O)[C@H]2[C@@]1(C)CC[C@H]1C(=O)O[C@H](c3ccoc3)C[C@]21C [SALVINORIN A]	–	–	–	–	–	–	ED50 [7]: 0.0037 mg/kg
COC(=O)[C@@H]1C[C@H](OC(C)=O)C(=O)[C@H]2[C@@]1(C)CC[C@H]1C(=O)O[C@H](C(=O)c3cc4ccccc4s3)C[C@]21C	> 10 µM	9210 nM	95%	> 10 µM	–	58%	–
COC(=O)[C@@H]1C[C@H](OC(C)=O)C(=O)[C@H]2[C@@]1(C)CC[C@H]1C(=O)O[C@H](C(=O)c3ccc(O)cc3)C[C@]21C	> 10 µM	8470 nM	100%	> 10 µM	–	93%	–
COC(=O)[C@@H]1C[C@H](OC(C)=O)C(=O)[C@H]2[C@@]1(C)CC[C@H]1C(=O)O[C@H](/C=C\c3ccoc3)C[C@]21C	–	–	94%	–	–	–	solubility [14]: Insoluble; Emax [9]: 105%
C/C=C\C(=O)[C@@H]1C[C@]2(C)[C@H]3C(=O)[C@@H](OC(C)=O)C[C@@H](C(=O)OC)[C@]3(C)CC[C@H]2C(=O)O1	> 1.7 µM	320 nM	–	> 5 µM	–	–	–
COC(=O)[C@@H]1C[C@H](OC(C)=O)C(=O)[C@H]2[C@@]1(C)CC[C@H]1C(=O)O[C@H](C(=O)c3cccc(OC)c3)C[C@]21C	3.09 µM	290 nM	–	> 10 µM	77%	–	–
COC(=O)[C@@H]1C[C@H](OC(C)=O)C(=O)[C@H]2[C@@]1(C)CC[C@H]1C(=O)O[C@H](C(=O)c3ccc(OC)cc3)C[C@]21C	> 10 µM	> 10000 nM	–	> 10 µM	81%	74%	–
COC(=O)[C@@H]1C[C@H](OC(C)=O)C(=O)[C@H]2[C@@]1(C)CC[C@H]1C(=O)O[C@H](C(=O)c3ccccc3OC)C[C@]21C	> 10 µM	1070 nM	–	> 10 µM	87%	53%	–
COC(=O)[C@@H]1C[C@H](OC(C)=O)C(=O)[C@H]2[C@@]1(C)CC[C@H]1C(=O)O[C@H](C(=O)c3ccsc3)C[C@]21C	2.53 µM	31 nM	88%	> 10 µM	–	–	Emax [9]: 88%; EC50 [10]: 620 nM
COC(=O)[C@@H]1C[C@H](OC(C)=O)C(=O)[C@H]2[C@@]1(C)CC[C@H]1C(=O)O[C@H](C(=O)c3ccccc3)C[C@]21C	1.49 µM	70 nM	100%	> 10 µM	–	–	EC50 [15]: 2280 nM; Emax [16]: 74%
COC(=O)[C@@H]1C[C@H](OC(C)=O)C(=O)[C@H]2[C@@]1(C)CC[C@H]1C(=O)O[C@H](C(=O)c3cccc(C(N)=O)c3)C[C@]21C	> 10 µM	40 nM	–	> 10 µM	52%	–	EC50 [12]: 75.4 nM; Emax [9]: 92%; Activity [6]: 84%; EC50 [10]: 730 nM; Emax [13]: 97%
COC(=O)[C@@H]1C[C@H](OC(C)=O)C(=O)[C@H]2[C@@]1(C)CC[C@H]1C(=O)O[C@H](C(=O)c3cccc(O)c3)C[C@]21C	> 1 µM	110 nM	80%	> 10 µM	–	–	Activity [6]: 55%
COC(=O)[C@@H]1C[C@H](OC(C)=O)C(=O)[C@H]2[C@@]1(C)CC[C@H]1C(=O)O[C@H](/C=C/c3ccoc3)C[C@]21C	> 10 µM	1120 nM	66%	> 10 µM	–	78%	–
COC(=O)[C@@H]1C[C@H](OC(C)=O)C(=O)[C@H]2[C@@]1(C)CC[C@H]1C(=O)O[C@H](C=O)C[C@]21C	–	–	–	–	–	–	solubility [17]: Insoluble
